Laboratory results: paper PMC11960622 (RSC Advances, 2025)

What was measured:
A549 cells = assay: MTT cytotoxicity assay, A549; type: cell-based; settings: for IC50: Homo sapiens, A549, 72 h, read-out: IC50 A549; for fold more toxic to A549 cells than VERO normal cells: selectivity VERO/A549
Summary of the method: (§1)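 ATCC cells in RPMI 1640 with 10% heat-inactivated FBS and penicillin/streptomycin, 37 °C, 5% CO2. Trypsinized cells seeded at 1000–2000 per well, grown 24 h, then exposed 72 h to free or Cs/PVA-nanogel-loaded test compound (0.1, 10, 100, 1000 μM). MTT 2 h, formazan dissolved in acidified isopropanol, A570 read. Viability expressed versus control; IC50 derived.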

calf thymus DNA = assay: DNA/methyl green assay; settings: read-out: DNA binding IC50; methyl green displacement, 24 h, pH 7.5
Summary of the method: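 Calf thymus DNA (10 mg) and methyl green (20 mg) in 100 mL 0.05 M Tris–HCl pH 7.5 with 7.5 mM MgSO4, stirred 24 h at 37 °C. Ethanol solutions of test compounds at 10, 100 and 1000 μM were dried under vacuum in wells, then complex added. Incubated at room temperature in the dark; A642.5–645 read at 24 h, normalized to untreated complex; IC50 fitted. Doxorubicin control.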

topo-II enzyme = assay: In vitro topoisomerase II inhibitory activity; type: biochemical; settings: read-out: Topo-II assay IC50
HCT116 cells = assay: MTT cytotoxicity assay, HCT116; type: cell-based; settings: for IC50: Homo sapiens, HCT-116, 72 h, read-out: IC50 HCT116; for fold more toxic to HCT-116 cells than normal VERO cells: selectivity VERO/HCT-116
HepG2 cells = assay: MTT cytotoxicity assay, HepG2; type: cell-based; settings: for IC50: Homo sapiens, HepG2, 72 h, read-out: IC50 HepG2; for fold toxic to HepG-2 cells than ordinary VERO cells: selectivity VERO/HepG-2
Summary of the method: as §1

MCF-7 cells = assay: MTT cytotoxicity assay, MCF-7; type: cell-based; settings: for IC50: Homo sapiens, MCF7, 72 h, read-out: IC50 MCF-7; for fold more toxic to MCF-7 cells than ordinary VERO cells: selectivity VERO/MCF-7
Summary of the method: as §1

SMILES | IC50 (A549 cells) | IC50 (calf thymus DNA) | IC50 (topo-II enzyme) | fold more toxic to A549 cells than VERO normal cells (A549 cells) | IC50 (HCT116 cells) | fold more toxic to HCT-116 cells than normal VERO cells (HCT116 cells) | IC50 (HepG2 cells) | fold toxic to HepG-2 cells than ordinary VERO cells (HepG2 cells) | IC50 (MCF-7 cells) | fold more toxic to MCF-7 cells than ordinary VERO cells (MCF-7 cells)
COc1cccc2c1C(=O)c1c(O)c3c(c(O)c1C2=O)C[C@@](O)(C(=O)CO)C[C@@H]3O[C@H]1C[C@H](N)[C@H](O)[C@H](C)O1 [Doxorubicin, reference compound] | 8.54 ± 0.8 µM | 31.3 ± 1.8 µM | 0.94 ± 0.4 µM | – | – | – | – | – | – | –
NC1=NN(C(=O)C=Cc2ccccc2)C(=O)C1N=Nc1ccccc1C(=O)O (stereo not drawn) [Compound 2, 2-((3-Amino-1-cinnamoyl-5-oxo-4,5-dihydro-1H-pyrazol-4-yl)diazenyl)benzoic acid] | 6.3 ± 0.5 µM | 37 ± 3.9 µM | 1.31 ± 0.4 µM | 9.48 fold | 10.6 ± 1.5 µM | 5.63 fold | 8.8 ± 0.5 µM | 6.78 fold | 8.3 ± 0.5 µM | 7.19 fold
NC1=NN(c2ccc([N+](=O)[O-])cc2[N+](=O)[O-])C(=O)C1N=Nc1ccccc1C(=O)O (stereo not drawn) [Compound 3, 2-((3-Amino-1-(2,4-dinitrophenyl)-5-oxo-4,5-dihydro-1H-pyrazol-4-yl)diazenyl)benzoic acid] | 6.1 ± 0.5 µM | 38.6 ± 3.8 µM | 1.49 ± 0.4 µM | 8.92 fold | 11 ± 1.1 µM | 4.95 fold | 8.95 ± 0.5 µM | 6.08 fold | 8.65 ± 0.8 µM | 6.29 fold
NC1=NC(=NS(=O)(=O)c2ccc(N)cc2)NC(=O)C1N=Nc1ccccc1C(=O)O (stereo not drawn) [Compound 4, 2-((4-Amino-2-(((4-aminophenyl)sulfonyl)imino)-6-oxo-1,2,5,6-tetrahydropyrimidin-5-yl)diazenyl)-benzoic acid] | 5.5 ± 0.5 µM | 36 ± 3.5 µM | 1.2 ± 0.4 µM | 10.44 fold | 9.77 ± 1.1 µM | 5.88 fold | 7.12 ± 0.5 µM | 8.07 fold | 7.85 ± 0.5 µM | 7.32 fold
